{"source": "ChEMBL document CHEMBL1158750", "about": "“Merosesquiterpenes from two sponges of the genus Dysidea” (2005)", "assay_type_in_all_cases": "functional", "settings_in_all_cases": "for CC50: read-out: LC50 (the source's name)", "key": {"[1]": {"system": "MDA-MB-231", "experiment": "Cytotoxicity against human MDA-MB-231 cells by SRB assay", "procedure,_shortened": "(§1)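 Human tumor cell line (A-549 lung carcinoma, HT-29 colon adenocarcinoma, MDA-MB-231 mammary gland adenocarcinoma) growth and viability measured by colorimetric sulforhodamine B (SRB) staining. Parameters derived were GI50 (50% growth inhibition), TGI (total growth inhibition) and LC50 (50% cell killing).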"}, "[2]": {"system": "A549", "experiment": "Cytotoxicity against human A549 cells by SRB assay", "procedure,_shortened": "as §1"}, "[3]": {"system": "HT-29", "experiment": "Cytotoxicity against human HT-29 cells by SRB assay", "procedure,_shortened": "as §1"}}, "data": [{"smiles": "CC1=CC[C@H]2C(C)(C)CCC[C@]2(C)[C@H]1C[C@H]1C(=O)C=C[C@@H]1O", "note": "[DYSIENONE]", "values": [{"measurement": "GI50", "setting": "[1]", "value": 15.2, "unit": "µM"}, {"measurement": "TGI", "setting": "[1]", "value": 16.5, "unit": "µM"}, {"measurement": "CC50", "setting": "[1]", "value": 17.9, "unit": "µM"}, {"measurement": "GI50", "setting": "[2]", "value": 12.9, "unit": "µM"}, {"measurement": "TGI", "setting": "[2]", "value": 13.6, "unit": "µM"}, {"measurement": "CC50", "setting": "[2]", "value": 14.2, "unit": "µM"}, {"measurement": "GI50", "setting": "[3]", "value": 13.6, "unit": "µM"}, {"measurement": "TGI", "setting": "[3]", "value": 14.2, "unit": "µM"}, {"measurement": "CC50", "setting": "[3]", "value": 15.2, "unit": "µM"}]}, {"smiles": "CC(=O)Oc1ccc(O)c(C[C@H]2C(C)=CC[C@H]3C(C)(C)CCC[C@]23C)c1O", "values": [{"measurement": "GI50", "setting": "[1]", "value": 10.5, "unit": "µM"}, {"measurement": "TGI", "setting": "[1]", "value": 11, "unit": "µM"}, {"measurement": "CC50", "setting": "[1]", "value": 11.8, "unit": "µM"}, {"measurement": "GI50", "setting": "[2]", "value": 10.5, "unit": "µM"}, {"measurement": "TGI", "setting": "[2]", "value": 11, "unit": "µM"}, {"measurement": "CC50", "setting": "[2]", "value": 11.8, "unit": "µM"}, {"measurement": "GI50", "setting": "[3]", "value": 11.3, "unit": "µM"}, {"measurement": "TGI", "setting": "[3]", "value": 12.6, "unit": "µM"}, {"measurement": "CC50", "setting": "[3]", "value": 14, "unit": "µM"}]}, {"smiles": "C=C1CCC[C@H]2[C@](C)(Cc3cc(OC(C)=O)ccc3O)[C@@H](C)CC[C@]12C", "values": [{"measurement": "GI50", "setting": "[1]", "value": 21, "unit": "µM"}, {"measurement": "GI50", "setting": "[2]", "value": 25.5, "unit": "µM"}]}, {"smiles": "CC1(C)CCC[C@]2(C)[C@@H](Cc3cc(O)ccc3O)[C@](C)(O)CC[C@@H]12", "values": [{"measurement": "GI50", "setting": "[1]", "value": 27.7, "unit": "µM"}, {"measurement": "GI50", "setting": "[2]", "value": 17.4, "unit": "µM"}]}]}
